Published values gathered from unrelated publications.
Target: Serine/threonine-protein kinase RIO3 (RIOK3, Homo sapiens, UniProt O14730)
Sequence (O14730 1-519, as in one of the studies): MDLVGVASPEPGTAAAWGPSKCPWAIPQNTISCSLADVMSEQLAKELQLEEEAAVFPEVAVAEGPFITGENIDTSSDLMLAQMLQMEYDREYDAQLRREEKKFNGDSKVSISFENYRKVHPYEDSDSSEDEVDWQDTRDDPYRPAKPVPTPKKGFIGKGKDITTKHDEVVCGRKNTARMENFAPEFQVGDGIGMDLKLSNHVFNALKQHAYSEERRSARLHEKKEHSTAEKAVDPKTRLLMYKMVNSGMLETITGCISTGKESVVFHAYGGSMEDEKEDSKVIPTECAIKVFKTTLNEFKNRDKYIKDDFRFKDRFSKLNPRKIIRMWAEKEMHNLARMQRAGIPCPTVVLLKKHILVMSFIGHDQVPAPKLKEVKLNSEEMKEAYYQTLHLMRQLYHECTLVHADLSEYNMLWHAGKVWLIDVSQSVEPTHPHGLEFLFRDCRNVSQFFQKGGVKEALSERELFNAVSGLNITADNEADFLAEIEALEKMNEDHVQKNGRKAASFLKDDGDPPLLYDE

| SMILES | test | setting | remaining binding [%] |
| --- | --- | --- | --- |
| COc1cc(-c2cn(C3CCc4ccccc4N(CC(F)(F)F)C3=O)nn2)ccc1-n1ccc(C)n1 (stereo not shown) | cell-free assay, competition with immobilised ligand | 1 µM | 100 |
| C[C@@H](c1ccc(-n2cnc3c(N)ncnc32)cc1)N1CCc2nn(C)c(Cc3ccccc3)c2C1=O | binding, competition with immobilised ligand | 0.1 µM | 76 |
| CO[C@@H](C)c1c(Nc2ccc([C@@H](N(C)C(=O)C3CCS(=O)(=O)CC3)C(F)(F)F)cc2)cnc2cc(Cl)nn12 | cell-free assay, competition with immobilised ligand | 1 µM | 90 |
| F[C@@H]1CCN(c2nccc(-c3cnn4ncccc34)n2)C1 | binding | 1 µM | 85 |
| O=C(NCCCN1CCOCC1)c1ccc(Nc2nccc(-c3cc4ccccc4s3)n2)cc1 | binding, competition with immobilised ligand | 1 µM | 1.7 |
| CN(C)c1nccc(-c2cnn3ncccc23)n1 | binding | 1 µM | 100 |
| O=C(N1CCS(=O)(=O)CC1)N1C[C@H](c2ccc(OC(F)(F)F)cc2)C[C@H](c2nc(C3CC3)no2)C1 | cell-free assay, competition with immobilised ligand | 1 µM | 85 |
| CN(C)c1ncc(F)c(-c2cnn3ncccc23)n1 | binding | 1 µM | 100 |
| COc1ncc2cc3ccccc3nc2c1C#N | cell-free assay, competition with immobilised ligand | 5 µM | 97 |
| O=C(Nc1c[nH]nc1C(=O)NC1CCNCC1)c1cc(F)cc(F)c1 | binding, competition with immobilised ligand | 1 µM | 100 |
| Cc1cc(NC(=O)c2cccc(S(F)(F)(F)(F)F)c2)cc(-n2ccn3nc(-c4cccnc4)cc23)c1 | cell-free assay, competition with immobilised ligand | 1 µM | 85.9 |
| C[C@H]1CCN(c2nccc(-c3cnn4ncccc34)n2)C1 | binding | 1 µM | 100 |
| CCN1CCN(Cc2ccc(C(=O)Nc3ccc(C)c(Oc4ccc5c(c4)CC(=O)N5)c3)cc2C(F)(F)F)CC1 | binding, competition with immobilised ligand | 1 µM | 100 |
| COc1cnc(Nc2cccc(S(N)(=O)=O)c2)nc1N1CCN(c2ccccc2)C(=O)C1 | binding, competition with immobilised ligand | 1 µM | 57 |
| CN(CCCC(F)(F)F)c1nccc(-c2cnn3ncccc23)n1 | binding | 1 µM | 100 |
| O=C1NC(c2ccccn2)Sc2ccccc21 (stereo not shown) | cell-free assay, competition with immobilised ligand | 1 µM | 91 |
| FC(F)(F)Oc1cccc(-c2cnc3ccc(-c4ccncc4)nn23)c1 | binding, competition with immobilised ligand | 5 µM | 16 |
| O=C(c1ccc(Nc2nccc(-c3cc4ccccc4s3)n2)cc1)N1CCC(N2CCCC2)CC1 | binding, competition with immobilised ligand | 1 µM | 0.9 |
| N[C@@H]1CCN(c2nccc(-c3cnn4ncccc34)n2)C1 | binding | 1 µM | 100 |
| O=C(c1ccc(Nc2ncc(Cl)c(-c3ccc(Cl)s3)n2)cc1)N1CCC(N2CCCC2)CC1 | binding, competition with immobilised ligand | 1 µM | 0 |
| Cc1cnn2ncc(-c3ccnc(N(C)C)n3)c2c1 | binding | 1 µM | 100 |
| CCCOc1ccc([C@@H]2[C@@H](C(=O)O)[C@H](c3ccc4c(c3)OCO4)CN2CC(=O)Nc2c(CC)cccc2CC)cc1 | cell-free assay, competition with immobilised ligand | 1 µM | 100 |
